In brackets after ≈: the same amount, converted by molar mass. Activity calls are given as the source filed them. The rule behind the calls is not given here.
Experiments:
[1] = molecular target: Bifunctional dihydrofolate reductase-thymidylate synthase (Plasmodium falciparum K1, UniProt P13922, C59R/I164L/N51I/S108N); experiment: Inhibition constant against PfDHFR (Plasmodium falciparum dihydrofolate reductase) with quadruple (N51I + C59R + S108N + I164L) mutations
How it was run: (§1)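 Recombinant wild-type or mutant PfDHFR, expressed in bacteria (induction at 20 °C for 20 h) and purified on methotrexate-Sepharose. Spectrophotometric assay in 50 mM TES pH 7.0, 75 mM β-mercaptoethanol, 1 mg/mL BSA, with 100 μM each H2-folate and NADPH. Started with enzyme (0.6–1 nM). Ki from IC50 = Ki(1+[S]/Km), assuming competitive binding.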

[2] = molecular target: Bifunctional dihydrofolate reductase-thymidylate synthase (Plasmodium falciparum K1, UniProt P13922, A16V); experiment: Inhibition constant against PfDHFR (Plasmodium falciparum dihydrofolate reductase) with single A16V mutation; how it was run: as §1
[3] = molecular target: Bifunctional dihydrofolate reductase-thymidylate synthase (Plasmodium falciparum K1, UniProt P13922); experiment: Inhibition constant against wild-type PfDHFR (Plasmodium falciparum dihydrofolate reductase); how it was run: as §1
[4] = molecular target: Bifunctional dihydrofolate reductase-thymidylate synthase (Plasmodium falciparum K1, UniProt P13922, A16V/S108T); experiment: Inhibition constant against PfDHFR (Plasmodium falciparum dihydrofolate reductase) with double (A16V + S108T) mutations; how it was run: as §1
[5] = molecular target: Bifunctional dihydrofolate reductase-thymidylate synthase (Plasmodium falciparum K1, UniProt P13922, S108T); experiment: Inhibition constant against PfDHFR (Plasmodium falciparum dihydrofolate reductase) with single S108T mutation; how it was run: as §1
[6] = molecular target: Bifunctional dihydrofolate reductase-thymidylate synthase (Plasmodium falciparum K1, UniProt P13922, C59R/I164L/S108N); experiment: Inhibition constant against PfDHFR (Plasmodium falciparum dihydrofolate reductase) with triple (C59R + S108N + I164L) mutations; how it was run: as §1
[7] = molecular target: Bifunctional dihydrofolate reductase-thymidylate synthase (Plasmodium falciparum K1) (UniProt P13922); experiment: Inhibition constant for PfDHFR (Plasmodium falciparum dihydrofolate reductase) with quadruple (N51I + C59R + S108N + I164L) mutations; Not active
How it was run: as §1, with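 “nM). […]” for “nM).”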

[8] = molecular target: Bifunctional dihydrofolate reductase-thymidylate synthase (Plasmodium falciparum K1) (UniProt P13922); experiment: Inhibition constant for PfDHFR (Plasmodium falciparum dihydrofolate reductase) with single S108T mutation; Not active
How it was run: as §1, with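 “nM). […]” for “nM).”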

[9] = molecular target: Bifunctional dihydrofolate reductase-thymidylate synthase (Plasmodium falciparum K1) (UniProt P13922); experiment: Inhibition constant for PfDHFR (Plasmodium falciparum dihydrofolate reductase) with double (A16V + S108T) mutations; Not active
How it was run: as §1, with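 “nM). […]” for “nM).”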

[10] = molecular target: Bifunctional dihydrofolate reductase-thymidylate synthase (Plasmodium falciparum K1) (UniProt P13922); experiment: Inhibition constant for PfDHFR (Plasmodium falciparum dihydrofolate reductase) with single A16V mutation; Not active
How it was run: as §1, with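 “nM). […]” for “nM).”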

[11] = molecular target: Bifunctional dihydrofolate reductase-thymidylate synthase (Plasmodium falciparum K1) (UniProt P13922); experiment: Inhibition constant for PfDHFR (Plasmodium falciparum dihydrofolate reductase) with triple (C59R + S108N + I164L) mutations; Not active
How it was run: as §1, with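 “nM). […]” for “nM).”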

[12] = molecular target: Bifunctional dihydrofolate reductase-thymidylate synthase (Plasmodium falciparum K1) (UniProt P13922); experiment: Inhibition constant against wild-type PfDHFR (Plasmodium falciparum dihydrofolate reductase); Not active
How it was run: as §1, with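 “nM). […]” for “nM).”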

[13] = molecular target: Bifunctional dihydrofolate reductase-thymidylate synthase (Plasmodium falciparum K1) (UniProt P13922); experiment: Inhibition constant against wild-type PfDHFR (Plasmodium falciparum dihydrofolate reductase); Inactive
How it was run: as §1, with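 “nM). […]” for “nM).”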

[14] = molecular target: Bifunctional dihydrofolate reductase-thymidylate synthase (Plasmodium falciparum K1) (UniProt P13922); experiment: Inhibition constant for resistant mutant PfDHFR (Plasmodium falciparum dihydrofolate reductase); Inactive
How it was run: as §1, with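 “nM). […]” for “nM).”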

[15] = Determined the solubility of the compound; type: ADME; settings: read-out: S
[16] = molecular target: Bifunctional dihydrofolate reductase-thymidylate synthase (Plasmodium falciparum K1) (UniProt P13922); experiment: Inhibition constant for resistant mutant PfDHFR (Plasmodium falciparum dihydrofolate reductase) at 750 uM; Inactive
How it was run: as §1, with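 “nM). […]” for “nM).”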

[17] = molecular target: Bifunctional dihydrofolate reductase-thymidylate synthase (Plasmodium falciparum K1) (UniProt P13922); experiment: Inhibition constant against wild-type PfDHFR (Plasmodium falciparum dihydrofolate reductase) at 750 uM; Inactive
How it was run: as §1, with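 “nM). […]” for “nM).”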

[18] = molecular target: Bifunctional dihydrofolate reductase-thymidylate synthase (Plasmodium falciparum K1) (UniProt P13922); experiment: Inhibition constant for PfDHFR (Plasmodium falciparum dihydrofolate reductase) with single S108T mutation at a concentration of 100 uM; Not active
How it was run: as §1, with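 “nM). […]” for “nM).”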

[19] = molecular target: Bifunctional dihydrofolate reductase-thymidylate synthase (Plasmodium falciparum K1) (UniProt P13922); experiment: Inhibition constant against wild-type PfDHFR (Plasmodium falciparum dihydrofolate reductase) at a concentration of 100 uM; Not active
How it was run: as §1, with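 “nM). […]” for “nM).”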

[20] = molecular target: Bifunctional dihydrofolate reductase-thymidylate synthase (Plasmodium falciparum K1) (UniProt P13922); experiment: Inhibition constant for PfDHFR (Plasmodium falciparum dihydrofolate reductase) with double (A16V + S108T) mutations at a concentration of 100 uM; Not active
How it was run: as §1, with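 “nM). […]” for “nM).”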

[21] = molecular target: Bifunctional dihydrofolate reductase-thymidylate synthase (Plasmodium falciparum K1) (UniProt P13922); experiment: Inhibition constant for PfDHFR (Plasmodium falciparum dihydrofolate reductase) with single A16V mutation at a concentration of 100 uM; Not active
How it was run: as §1, with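 “nM). […]” for “nM).”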

[22] = molecular target: Bifunctional dihydrofolate reductase-thymidylate synthase (Plasmodium falciparum K1) (UniProt P13922); experiment: Inhibition constant for PfDHFR (Plasmodium falciparum dihydrofolate reductase) with triple (C59R + S108N + I164L) mutations at a concentration of 100 uM; Not active
How it was run: as §1, with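 “nM). […]” for “nM).”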

Bifunctional dihydrofolate reductase-thymidylate synthase (Plasmodium falciparum K1, UniProt P13922, S108T), sequence (P13922 whole entry, looked up, stated change not applied): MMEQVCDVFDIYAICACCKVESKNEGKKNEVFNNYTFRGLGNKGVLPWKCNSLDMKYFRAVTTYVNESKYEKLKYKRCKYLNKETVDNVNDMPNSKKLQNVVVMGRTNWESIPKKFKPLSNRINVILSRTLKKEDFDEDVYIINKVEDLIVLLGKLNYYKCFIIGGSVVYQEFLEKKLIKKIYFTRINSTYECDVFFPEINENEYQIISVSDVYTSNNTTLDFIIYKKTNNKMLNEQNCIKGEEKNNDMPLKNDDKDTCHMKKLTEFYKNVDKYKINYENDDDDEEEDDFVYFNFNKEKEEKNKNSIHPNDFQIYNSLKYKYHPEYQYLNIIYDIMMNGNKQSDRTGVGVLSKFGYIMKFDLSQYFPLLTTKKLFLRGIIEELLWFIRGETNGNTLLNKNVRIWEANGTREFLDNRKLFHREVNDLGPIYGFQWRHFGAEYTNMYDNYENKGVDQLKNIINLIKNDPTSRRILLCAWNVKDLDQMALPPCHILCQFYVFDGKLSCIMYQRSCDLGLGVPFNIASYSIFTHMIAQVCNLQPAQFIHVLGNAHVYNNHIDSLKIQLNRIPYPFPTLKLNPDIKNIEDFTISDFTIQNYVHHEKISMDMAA
Bifunctional dihydrofolate reductase-thymidylate synthase (Plasmodium falciparum K1, UniProt P13922), sequence (P13922 whole entry): as the sequence (P13922 whole entry, looked up, stated change not applied) above
Bifunctional dihydrofolate reductase-thymidylate synthase (Plasmodium falciparum K1, UniProt P13922, C59R/I164L/N51I/S108N), sequence (P13922 whole entry, looked up, stated change not applied): as above
Bifunctional dihydrofolate reductase-thymidylate synthase (Plasmodium falciparum K1, UniProt P13922, C59R/I164L/S108N), sequence (P13922 whole entry, looked up, stated change not applied): as above
Bifunctional dihydrofolate reductase-thymidylate synthase (Plasmodium falciparum K1), sequence (P13922 whole entry, looked up): as the sequence (P13922 whole entry, looked up, stated change not applied) above
Bifunctional dihydrofolate reductase-thymidylate synthase (Plasmodium falciparum K1, UniProt P13922, A16V/S108T), sequence (P13922 whole entry, looked up, stated change not applied): as above
Bifunctional dihydrofolate reductase-thymidylate synthase (Plasmodium falciparum K1, UniProt P13922, A16V), sequence (P13922 whole entry A16V): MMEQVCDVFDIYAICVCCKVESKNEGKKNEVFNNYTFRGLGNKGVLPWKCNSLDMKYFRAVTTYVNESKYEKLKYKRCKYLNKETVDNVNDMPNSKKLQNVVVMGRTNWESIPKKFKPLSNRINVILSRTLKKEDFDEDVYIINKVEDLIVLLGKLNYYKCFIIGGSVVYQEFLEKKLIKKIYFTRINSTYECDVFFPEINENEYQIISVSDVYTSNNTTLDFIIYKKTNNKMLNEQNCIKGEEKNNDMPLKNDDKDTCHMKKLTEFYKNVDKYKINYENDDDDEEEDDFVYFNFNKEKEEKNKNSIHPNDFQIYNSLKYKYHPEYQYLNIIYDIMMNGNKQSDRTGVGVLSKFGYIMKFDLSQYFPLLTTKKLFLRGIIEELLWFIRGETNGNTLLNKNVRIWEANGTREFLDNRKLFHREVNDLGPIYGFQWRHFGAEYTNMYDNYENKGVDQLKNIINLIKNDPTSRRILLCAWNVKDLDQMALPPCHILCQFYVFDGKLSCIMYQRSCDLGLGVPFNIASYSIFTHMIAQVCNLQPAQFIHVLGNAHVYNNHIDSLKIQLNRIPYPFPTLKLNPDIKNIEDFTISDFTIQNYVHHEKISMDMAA

SMILES	Ki [1] [µM]	Ki [2] [µM]	Ki [3] [µM]	Ki [4] [µM]	Ki [5] [µM]	Ki [6] [µM]	other results
N/C(=N\O)c1cccc(CS(=O)(=O)c2ccc(Cl)cc2)c1	34.5	38	102	106	30	105	
NC(=O)Nc1ccc(Cc2ccc(NC(N)=O)cc2)cc1							NA [7]: inactive; NA [8]: inactive; NA [9]: inactive; NA [10]: inactive; NA [11]: inactive; NA [12]: inactive
N/C(=N/O)c1ccc(Oc2c(Cl)cncc2Cl)cc1	27.8	23.6	25.2	6.2	16	24.4	
C/C(=N\N=C(/N)S)c1ccc(Oc2c(Cl)cncc2Cl)cc1	1.5	0.7	0.9	2.1	1	0.6	
N=C(NO)c1ccc(CNC(=O)c2ccc(Cl)cc2)cc1	36.6	58	77.2	57	12.3	93	
NC(=O)NC(=O)Cc1ccccc1							NA [7]: inactive; NA [8]: inactive; NA [9]: inactive; NA [10]: inactive; NA [11]: inactive; NA [12]: inactive
NC(=O)Nc1ccc(Oc2ncc(C(F)(F)F)cc2Cl)cc1							NA [7]: inactive; NA [8]: inactive; NA [9]: inactive; NA [10]: inactive; NA [11]: inactive; NA [12]: inactive
N=c1nc(N)nc(Nc2ccccc2)n1-c1ccccc1							IA [13]: inactive; IA [14]: inactive
COC(=O)c1sccc1-c1ccc(/C(C)=N/NC(N)=O)o1	16	15.3		19.7	4.2	7.5	
CC1(C)N=C(N)N=C(N)N1c1ccc(Cl)cc1 [CYCLOGUANIL]	0.73	0.57		2.13	0.0016	1.14	
CNC(=O)Nc1ccc(Cc2ccc(NC(=O)NC)cc2)cc1							NA [7]: inactive; NA [8]: inactive; NA [9]: inactive; NA [10]: inactive; NA [11]: inactive; NA [12]: inactive
C=CCNC(=S)NNC(=O)c1cccn(Cc2cccc(Cl)c2)c1=O	10.6	13	15.2	17	1.7	10	
Sc1nnc(-c2ccccc2)c(-c2ccccc2)n1							IA [13]: inactive; IA [14]: inactive
N=C(S)N/N=C/c1ccc(Oc2ncc(C(F)(F)F)cc2Cl)cc1	9.3	6.8		34	2.3	12.5	
Nc1nccc(-c2csc(COc3ccc(Cl)cc3)n2)n1							solubility [15]: 25 µM (≈ 7.97 µg/mL)
Cc1nc(S)nc(O)c1Cc1c(F)cccc1Cl							IA [16]: inactive; IA [17]: inactive
NNc1nc2ccccc2nc1NN	9.7	3.4	3.6	11.4	0.8	2.7	
N=C(NO)c1ccc(Oc2cc(Cl)cc(Cl)c2)c([N+](=O)[O-])c1	32.6	36.8		9.8	4.2	22.2	
NC(=S)N/N=C/c1ccccc1 [PHENYLTHIOSEMICARBAZONE]	37.2	29.6	23.6	50	9	28.9	
N/N=C(\S)Nc1ccc(OCc2ccccc2)cc1	26.5	15.4	13.7	55.6	5.2	13.4	
NC1=NC(c2ccccc2)C(C(=O)c2ccccc2)N1 (stereo not drawn)							NA [18]: inactive; NA [19]: inactive; NA [7]: inactive; NA [20]: inactive; NA [21]: inactive; NA [22]: inactive
Oc1nnc(-c2ccccc2)c(-c2ccccc2)n1							IA [13]: inactive; IA [14]: inactive
C/N=C(\S)NNC(=O)c1cccn(Cc2cccc(Cl)c2)c1=O	19.4	5.9	11.3	13.6	1.8	7.1	
